Publication PMC6937391 (Leukemia research, 2019)

Legend:
MM.1S cells = assay: Cell viability assay; format: cell-based; conditions: Homo sapiens, MM1.S, 24 h, read-out: EC50 (cell viability)
Method in brief: (§1)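 Cells kept in RPMI 1640 with 10% heat-inactivated FBS and penicillin/streptomycin at 37°C, 5% CO2. Plated 24 h before a 24 h exposure to test compound diluted from DMSO stock; vehicle controls got 1% DMSO. CellTiter-Glo added, equilibrated 5 min at 37°C, luminescence read at 470 nm (1 s). Survival as % of untreated control; EC50 from 3- or 4-parameter nonlinear regression.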

MM.1S BzR cells = assay: Cell viability assay; format: cell-based; conditions: Homo sapiens, MM1.S, 24 h, read-out: EC50 (cell viability)
U266 cells = assay: Cell viability assay; format: cell-based; conditions: Homo sapiens, U-266, 24 h, read-out: EC50 (cell viability)
Method in brief: as §1

U266 BzR cells = assay: Cell viability assay; format: cell-based; conditions: Homo sapiens, U-266, 24 h, read-out: EC50 (cell viability)
Granta cells = assay: Cell viability assay; format: cell-based; conditions: 24 h, read-out: EC50 (cell viability)
Method in brief: as §1

Granta BzR cells = assay: Cell viability assay; format: cell-based; conditions: 24 h, read-out: EC50 (cell viability)
Mino cells = assay: Cell viability assay; format: cell-based; conditions: Homo sapiens, 24 h, read-out: EC50 (cell viability)
Method in brief: as §1

Mino BzR cells = assay: Cell viability assay; format: cell-based; conditions: Homo sapiens, 24 h, read-out: EC50 (cell viability)
[1] = target: C-L (β1) proteasomal sub-catalytic activity (Homo sapiens, UniProt P28072); assay: Cell-based proteasome activity assay; conditions: Ki50 C-L (β1), 24 h treatment
[2] = target: T-L (β2) proteasomal sub-catalytic activity (Homo sapiens, UniProt Q99436); assay: Cell-based proteasome activity assay; conditions: Ki50 T-L (β2), 24 h treatment

EC50 (MM.1S cells)	EC50 (MM.1S BzR cells)	EC50 (U266 cells)	EC50 (U266 BzR cells)	Ki ([1]; ARD cells)	Ki ([1]; MM.1R cells)	Ki ([1]; U266 cells)	Ki ([2]; ARD cells)	Ki ([2]; MM.1R cells)	Ki ([2]; U266 cells)	SMILES	EC50 (Granta cells)	EC50 (Granta BzR cells)	EC50 (Mino cells)	EC50 (Mino BzR cells)
0.0055 ± 0.0002 µM	0.0277 ± 0.0016 µM	0.0069 ± 0.0005 µM	0.0109 ± 0.0014 µM							CC(C)C[C@H](NC(=O)[C@H](CCc1ccccc1)NC(=O)CN1CCOCC1)C(=O)N[C@@H](Cc1ccccc1)C(=O)N[C@@H](CC(C)C)C(=O)[C@@]1(C)CO1 [CAR, carfilzomib]	0.0117 ± 0.0003 µM	0.0242 ± 0.0014 µM	0.0063 ± 0.0003 µM	0.0207 ± 0.0007 µM
0.00231 ± 3e-05 µM	0.0284 ± 0.0006 µM	0.0027 ± 0.0002 µM	0.0141 ± 0.002 µM							CC(C)C[C@H](NC(=O)[C@H](Cc1ccccc1)NC(=O)c1cnccn1)B(O)O [BTZ, bortezomib]	0.0149 ± 0.0016 µM	0.0515 ± 0.0093 µM	0.01 ± 0.0004 µM	0.0234 ± 0.0011 µM
0.0255 ± 0.0009 µM	0.449 ± 0.023 µM	0.0347 ± 0.0021 µM	0.169 ± 0.015 µM	0.0196 ± 0.00832 µM	0.00741 ± 0.00159 µM	0.0161 ± 0.00401 µM	0.0928 ± 0.0191 µM	0.0293 ± 0.00783 µM	0.0749 ± 0.0168 µM	CC(C)C[C@H](NC(=O)CNC(=O)c1cc(Cl)ccc1Cl)B(O)O [IXA, ixazomib]	0.147 ± 0.012 µM	0.774 ± 0.15 µM	0.0976 ± 0.0046 µM	0.336 ± 0.03 µM
